Molecular target: Protein kinase C alpha type (Homo sapiens, UniProt P17252)
Assay: Displacement of [3H]-PDBu from recombinant human PKCalpha at 30 uM by scintillation counter method relative to control
Method in brief: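 Competition of 2 nM [3H]PDBu by test ligand at a single fixed concentration (value in line); 50 mM Tris-HCl pH 7.4, 100 μg/mL porcine brain phosphatidylserine, 5 mg/mL bovine IgG, 0.003% Tx-100, 20 ng/tube enzyme; 0.1 mM Ca2+ for PKCα, 1 mM EGTA for PKCε. 5 min at 37 °C, PEG precipitation, bound and free counted separately; nonspecific with 10 μM cold PDBu; triplicates.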

- Inhibition: 21%
SMILES: Cc1ccc(-c2cn(CC3(CO)C/C(=C\CC(CC(C)C)CC(C)C)C(=O)O3)nn2)cc1 (stereo unspecified)

Source: BindingDB's records for doi:10.1021/acs.jmedchem.1c00739 (2021)
